Test results from article PMC9675722 (Cell chemical biology, 2022).
Read-outs that look alike come from different tables or passages of the source.

Columns and labels:
BT-474 cells = test: CellTiter-Glo proliferation assay, BT-474; format: cell-based, Human; details: for EC50: Homo sapiens, BT-474, 72 h, read-out: anti-proliferative EC50
ERK5 [1] = target: T1, ERK5 (Homo sapiens, UniProt Q13164); test: KdELECT biochemical binding assay; details: for binding affinity for ERK5 (in words): Table S1
T1 sequence (Q13164 whole entry): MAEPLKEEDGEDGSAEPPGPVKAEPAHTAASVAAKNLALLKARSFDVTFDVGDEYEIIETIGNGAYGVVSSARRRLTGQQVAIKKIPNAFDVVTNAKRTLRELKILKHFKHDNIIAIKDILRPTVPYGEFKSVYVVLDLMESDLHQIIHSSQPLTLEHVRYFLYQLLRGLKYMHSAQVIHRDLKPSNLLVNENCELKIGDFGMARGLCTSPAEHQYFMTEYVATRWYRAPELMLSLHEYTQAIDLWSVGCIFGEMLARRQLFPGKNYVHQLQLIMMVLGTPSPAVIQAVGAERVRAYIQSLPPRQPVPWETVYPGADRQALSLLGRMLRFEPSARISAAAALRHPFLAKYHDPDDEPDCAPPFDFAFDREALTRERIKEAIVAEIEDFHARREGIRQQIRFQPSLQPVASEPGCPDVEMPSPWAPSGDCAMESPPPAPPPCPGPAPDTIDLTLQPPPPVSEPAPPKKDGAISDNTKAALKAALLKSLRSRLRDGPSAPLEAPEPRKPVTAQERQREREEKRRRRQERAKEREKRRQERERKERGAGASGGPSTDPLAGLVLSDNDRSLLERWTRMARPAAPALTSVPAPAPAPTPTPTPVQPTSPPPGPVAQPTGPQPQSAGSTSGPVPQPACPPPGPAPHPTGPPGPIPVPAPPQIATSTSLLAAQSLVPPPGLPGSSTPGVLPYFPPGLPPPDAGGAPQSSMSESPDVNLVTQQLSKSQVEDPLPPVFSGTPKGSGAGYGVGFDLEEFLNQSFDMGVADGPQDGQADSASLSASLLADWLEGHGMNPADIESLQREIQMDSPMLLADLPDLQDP
In short: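 Binding constants to ERK5 were determined in an outsourced KdELECT kinase binding assay from an 11-point dose–response curve.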

panel of 468 kinases = test: scanMAX KINOMEscan selectivity panel; format: binding; details: 1 μM
SNU-449 cells = test: CellTiter-Glo proliferation assay, SNU-449; format: cell-based, Human; details: for EC50: Homo sapiens, SNU-449, 72 h, read-out: anti-proliferative EC50
IL-6 secretion = test: IL-6 ELISA, LPS-stimulated HUVECs; format: cell-based, Human; details: LPS 10 μg/mL 6 hours
In short: (§1)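 HUVECs were seeded at 30,000–60,000 cells/well and pre-treated with test compound for 5 or 24 h. They were then stimulated with E. coli O111:B4 LPS at 10 μg/mL for 6 h. Secreted IL-6 or IL-8 in the supernatant was quantified by sandwich ELISA kits per the manufacturer. Statistics used two-way ANOVA with Bonferroni correction.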

IL-8 secretion = test: IL-8 ELISA, LPS-stimulated HUVECs; format: cell-based, Human; details: LPS 10 μg/mL 6 hours
In short: as §1

MOLT4 cells [2] = test: CellTiter-Glo proliferation assay, MOLT4; format: cell-based, Human; details: for EC50: read-out: anti-proliferative EC50
[3] = test system: BRD4 and other members of the BET family proteins; details: ref Wang et al., 2018; cited from earlier work
ERK5 [4] = target: T1, ERK5; test: ERK5 degradation in MOLT4 cells; format: cell-based; details: for DC50: read-out: DC50 of ERK5 degradation, 5-hour treatment
MOLT4 cells [5] = test: global quantitative TMT MS proteomics in MOLT4 cells; format: cell-based, Human; details: MOLT4, 250 nM, 5 hours
In short: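 MOLT4 cells were treated for 5 h with test compound (250 nM, or 100 nM for one degrader) or DMSO (biological triplicate), then harvested by centrifugation. TMT-labelled tryptic peptides were analysed by LC-MS3 on an Orbitrap Fusion Lumos using a 190 min 6–27% acetonitrile gradient. Spectra were searched against Swissprot human. Proteins with ≥2 unique peptides were kept, and abundance relative to DMSO was computed by limma.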

BRD4 = BRD4 (Homo sapiens, UniProt O60885); test: BRD4 immunoblot in MOLT4 cells; format: cell-based; details: 5 hours
In short: (§2)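 MOLT4 cells (RPMI, 10% heat-inactivated FBS, pen-strep, 37 °C, 5% CO2) were exposed to test compound at a range of concentrations for 5 h. Lysis was in M-PER with protease and phosphatase inhibitors, and lysates were BCA-normalised. Samples were run on 4–12% Bis-Tris gels and blotted to nitrocellulose. ERK5, BRD4, AURKA and actin antibodies were applied overnight at 4 °C. Detection was by IRDye secondaries. Blots are representative of 2–3 biological replicates.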

AURKA = target: T2, AURKA (Homo sapiens, UniProt O14965); test: AURKA immunoblot in MOLT4 cells; format: cell-based; details: 5 hours
T2 sequence (O14965 1-403): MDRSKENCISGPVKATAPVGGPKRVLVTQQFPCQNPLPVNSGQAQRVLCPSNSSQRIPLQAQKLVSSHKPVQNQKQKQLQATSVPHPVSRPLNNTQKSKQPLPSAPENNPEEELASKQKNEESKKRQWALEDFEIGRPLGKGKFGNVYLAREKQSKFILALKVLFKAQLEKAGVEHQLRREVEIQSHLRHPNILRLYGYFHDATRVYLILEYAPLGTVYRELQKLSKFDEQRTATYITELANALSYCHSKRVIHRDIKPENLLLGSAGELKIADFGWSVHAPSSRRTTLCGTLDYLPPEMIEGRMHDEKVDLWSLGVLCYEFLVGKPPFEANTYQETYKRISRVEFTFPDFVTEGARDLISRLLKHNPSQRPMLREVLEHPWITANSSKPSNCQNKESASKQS
In short: as §2

[6] = test system: IL-6 stimulated MM.1S cells; test: IL-6-induced MM.1S proliferation; format: cell-based, Human; details: 500 nM and 1 μM, 5 nM IL-6, 3d
In short: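 MM.1S cells at 10,000 cells/well were pre-treated for 5 h with test compound at 500 nM or 1 μM. Recombinant human IL-6 (5 nM) was then added. After 72 h, proliferation was read by CellTiter-Glo. Data are mean with standard deviation of three biological replicates.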

ERK5 [7] = details: read-out: reported IC50 for ERK5; ref Wang et al., 2018; cited from earlier work

Question: With CN1CCN(c2ccc3c(C4CCN(C(=O)c5ccc(OC(F)(F)F)cc5N)CC4)ncnc3c2)CC1 [INY-06-086, (2-amino-4-(trifluoromethoxy)phenyl)(4-(7-(4-methylpiperazin-1-yl)quinazolin-4-yl)piperidin-1-yl)methanone] as the compound, how does the EC50 (BT-474 cells) read?
Answer: > 20000 nM

Question: And the “binding affinity for ERK5 (in words)” value (ERK5 [1])?
Answer: high binding affinity

Question: What about the “biochemical selectivity profile across the kinome” value (panel of 468 kinases; 468 kinases) of the same compound?
Answer: similarly selective for ERK5 as BAY-885

Question: What about the EC50 (SNU-449 cells) of the same compound?
Answer: > 20000 nM

Question: Which “IL-6 secretion upon LPS stimulation” value (IL-6 secretion; 5-hour pre-treatment) does the source give for CCOc1cc(N2CCC(O)CC2)ccc1Nc1ncc2c(n1)N(C)c1ccccc1C(=O)N2C [XMD8-92] here?
Answer: reduced

Question: And the “IL-6 secretion upon LPS stimulation” value (IL-6 secretion; 24-hour pre-treatment)?
Answer: significantly reduced

Question: And the “IL-8 secretion upon LPS stimulation” value (IL-8 secretion; 5-hour pre-treatment)?
Answer: reduced

Question: What about the “IL-8 secretion upon LPS stimulation” value (IL-8 secretion; 24-hour pre-treatment) of the same compound?
Answer: significantly reduced

Question: Which “anti-proliferative effect (in words)” value (BT-474 cells; BT-474, 3d treatment) does the source give for CCOc1cc(C(=O)N2CCC(N3CCN(C)CC3)CC2)ccc1Nc1ncc2c(n1)N(C1CCCC1)c1ccccc1C(=O)N2C [XMD17-109] here?
Answer: the only compound to display anti-proliferative effects

Question: And the “IL-6 secretion upon LPS stimulation” value (IL-6 secretion; 5-hour pre-treatment)?
Answer: reduced

Question: And the “IL-6 secretion upon LPS stimulation” value (IL-6 secretion; 24-hour pre-treatment)?
Answer: significantly reduced

Question: And the “IL-8 secretion upon LPS stimulation” value (IL-8 secretion; 5-hour pre-treatment)?
Answer: reduced

Question: What about the “IL-8 secretion upon LPS stimulation” value (IL-8 secretion; 24-hour pre-treatment) of the same compound?
Answer: significantly reduced

Question: What about the “anti-proliferative effect (in words)” value (SNU-449 cells; SNU-449, 3d treatment) of the same compound?
Answer: the only compound to display anti-proliferative effects

Question: What about the “anti-proliferative activity (in words)” value (MOLT4 cells [2]; MOLT4, 3 days) of the same compound?
Answer: potent anti-proliferative activities

Question: And the “binding to off-target BET family proteins” value [3]?
Answer: binds to and inhibits BRD4 and other members of the BET family proteins

Question: What does the source list for Cc1ncsc1-c1ccc([C@H](C)NC(=O)[C@H]2C[C@H](O)CN2C(=O)[C@@H](NC(=O)CCCCCN2CCN(c3ccc4c(C5CCN(C(=O)c6ccc(OC(F)(F)F)cc6N)CC5)ncnc4c3)CC2)C(C)(C)C)cc1 [INY-06-089, (2R,4S)-1-((S)-2-(6-(4-(4-(1-(2-amino-4-(trifluoromethoxy)benzoyl)piperidin-4-yl)quinazolin-7-yl)piperazin-1-yl)hexanamido)-3,3-dimethylbutanoyl)-4-hydroxy-N-((S)-1-(4-(4-methylthiazol-5-yl)phenyl)ethyl)pyrrolidine-2-carboxamide]?
Answer: EC50 (BT-474 cells): > 20000 nM; IL-6 secretion upon LPS stimulation (IL-6 secretion; 5-hour pre-treatment): no effect; IL-8 secretion upon LPS stimulation (IL-8 secretion; 5-hour pre-treatment): no effect; ERK5 downregulation (ERK5 [4]; 5 hours, concentrations up to 5 μM): unable to induce ERK5 downregulation; potential off-target kinases (panel of 468 kinases): also inhibits the same kinases; EC50 (SNU-449 cells): > 20000 nM

Question: For Cc1ncsc1-c1ccc([C@H](C)NC(=O)[C@@H]2C[C@@H](O)CN2C(=O)[C@@H](NC(=O)CCCCCN2CCN(C(=O)c3ccc(Nc4ncc5c(n4)N(C4CCCC4)c4ccccc4C(=O)N5C)cc3)CC2)C(C)(C)C)cc1 [INY-05-091, (2S,4R)-1-((S)-2-(6-(4-(4-((11-cyclopentyl-5-methyl-6-oxo-6,11-dihydro-5H-benzo[e]pyrimido[5,4-b][1,4]diazepin-2-yl)amino)benzoyl)piperazin-1-yl)hexanamido)-3,3-dimethylbutanoyl)-4-hydroxy-N-((S)-1-(4-(4-methylthiazol-5-yl)phenyl)ethyl)pyrrolidine-2-carboxamide], which “binding affinity for ERK5 (in words)” value (ERK5 [1]) is on record?
Answer: high binding affinities

Question: And the “AURKA protein abundance, proteomics” value (MOLT4 cells [5])?
Answer: induced downregulation

Question: What about the “BRD3 and BRD4 protein abundance, proteomics” value (MOLT4 cells [5]) of the same compound?
Answer: additional downregulated targets

Question: And the “ERK5 (MAPK7) protein abundance, proteomics” value (MOLT4 cells [5])?
Answer: potent downregulation

Question: What about the DC50 (ERK5 [4]) of the same compound?
Answer: 167 nM

Question: And the “anti-proliferative activity (in words)” value (MOLT4 cells [2]; MOLT4, 3 days)?
Answer: potent anti-proliferative activities

Question: And the BRD4 protein levels (BRD4)?
Answer: potent BRD4 degradation

Question: And the AURKA protein levels (AURKA)?
Answer: validated through immunoblot analysis

Question: For CN1CCN(c2cnc3c(C4CCN(C(=O)c5ccc(OC(F)(F)F)cc5N)CC4)ncnc3c2)CC1 [BAY-885], which EC50 (BT-474 cells) is on record?
Answer: > 20000 nM

Question: What about the Kd (ERK5 [1]) of the same compound?
Answer: 1 nM

Question: What about the “IL-6 secretion upon LPS stimulation” value (IL-6 secretion; 5-hour pre-treatment) of the same compound?
Answer: no effect

Question: And the “IL-6 secretion upon LPS stimulation” value (IL-6 secretion; 24-hour pre-treatment)?
Answer: no effect

Question: What about the “IL-8 secretion upon LPS stimulation” value (IL-8 secretion; 5-hour pre-treatment) of the same compound?
Answer: no effect

Question: What about the “IL-8 secretion upon LPS stimulation” value (IL-8 secretion; 24-hour pre-treatment) of the same compound?
Answer: no effect

Question: And the EC50 (SNU-449 cells)?
Answer: > 20000 nM

Question: What about the EC50 (MOLT4 cells [2]; Homo sapiens, MOLT-4, 72 h) of the same compound?
Answer: > 10000 nM

Question: What about the “effect on IL-6-induced proliferation” value [6] of the same compound?
Answer: no effect

Question: For CCOc1cc(C(=O)N2CCC(N3CCN(C)CC3)CC2)ccc1Nc1ncc2c(n1)N(S(C)(=O)=O)c1ccccc1C(=O)N2C [AX15836, reference compound], which EC50 (BT-474 cells) is on record?
Answer: > 20000 nM

Question: And the EC50 (SNU-449 cells)?
Answer: > 20000 nM

Question: What about the EC50 (MOLT4 cells [2]; Homo sapiens, MOLT-4, 72 h) of the same compound?
Answer: > 10000 nM

Question: And the “effect on IL-6-induced proliferation” value [6]?
Answer: no effect

Question: For CCC(C)N1c2ccccc2C(=O)N(C)c2cnc(Nc3ccc(C(=O)N4CCN(CCCCCC(=O)N[C@H](C(=O)N5C[C@H](O)C[C@H]5C(=O)N[C@@H](C)c5ccc(-c6scnc6C)cc5)C(C)(C)C)CC4)cc3)nc21 (stereo partly drawn) [INY-05-128, (2S,4R)-1-((2S)-2-(6-(4-(4-((11-(sec-butyl)-5-methyl-6-oxo-6,11-dihydro-5H-benzo[e]pyrimido[5,4-b][1,4]diazepin-2-yl)amino)benzoyl)piperazin-1-yl)hexanamido)-3,3-dimethylbutanoyl)-4-hydroxy-N-((S)-1-(4-(4-methylthiazol-5-yl)phenyl)ethyl)pyrrolidine-2-carboxamide], which “binding affinity for ERK5 (in words)” value (ERK5 [1]) is on record?
Answer: high binding affinities

Question: And the “AURKA protein abundance, proteomics” value (MOLT4 cells [5])?
Answer: induced downregulation

Question: And the “ERK5 (MAPK7) protein abundance, proteomics” value (MOLT4 cells [5])?
Answer: potent downregulation

Question: What about the DC50 (ERK5 [4]) of the same compound?
Answer: 281 nM

Question: And the EC50 (MOLT4 cells [2]; Homo sapiens, MOLT-4, 72 h)?
Answer: 1100 nM

Question: And the BRD4 protein levels (BRD4)?
Answer: no effect

Question: What about the AURKA protein levels (AURKA) of the same compound?
Answer: validated through immunoblot analysis

Question: For CCC(C)N1c2ccccc2C(=O)N(C)c2cnc(Nc3ccc(C(=O)N4CCC(N5CCN(C)CC5)CC4)cc3OC)nc21 (centres unmarked) [JWG-071], which IC50 (ERK5 [7]) is on record?
Answer: 88 nM

Question: What about the EC50 (MOLT4 cells [2]; MOLT4, 3 days) of the same compound?
Answer: 2400 nM

Question: What about the “binding to off-target BET family proteins” value [3] of the same compound?
Answer: significantly reduced affinity
